Data reported in ChEMBL document CHEMBL1156395, “Cytotoxic polyacetylenic alcohols from the marine sponge Petrosia species” (2001).
≈ marks a conversion by molar mass, not a printed value.

Key:
[1] = test system: A549; test: Cytotoxicity against human A549 cells; type: functional; conditions: read-out: ED50 (the source's name)
[2] = test system: SK-MEL-2; test: Cytotoxicity against human SK-MEL-2 cells; type: functional; conditions: read-out: ED50 (the source's name)
[3] = test system: XF498; test: Cytotoxicity against human XF498 cells; type: functional; conditions: read-out: ED50 (the source's name)
[4] = test system: SK-OV-3; test: Cytotoxicity against human SKOV3 cells; type: functional; conditions: read-out: ED50 (the source's name)
[5] = test system: HCT-15; test: Cytotoxicity against human HCT15 cells; type: functional; conditions: read-out: ED50 (the source's name)
[6] = test system: Nucleic Acid; test: Inhibition of SV40 DNA replication at 40 uM; type: nucleic-acid assay; conditions: Betapolyomavirus macacae
How it was run: (§1)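 Cell-free SV40 origin (pUC) plasmid replication in 40 mM creatine phosphate-di-Tris pH 7.7 with creatine kinase, 7 mM MgCl2, 0.5 mM DTT, 4 mM ATP, 200 µM UTP/GTP/CTP, 100 µM dATP/dGTP/dCTP, 25 µM [3H]dTTP, 0.6 µg SV40 T-Ag and replication proteins. Incubation 90 min at 37 °C; acid-insoluble radioactivity counted. Products checked with [α-32P]dATP on agarose gel.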

[7] = test system: Nucleic Acid; test: Inhibition of SV40 DNA replication at 20 uM; type: nucleic-acid assay; conditions: Betapolyomavirus macacae; how it was run: as §1

SMILES | EC50 [1] [µg/mL] | EC50 [2] [µg/mL] | EC50 [3] [µg/mL] | EC50 [4] [µg/mL] | EC50 [5] [µg/mL] | inhibition [6] [%] | inhibition [7] [%]
C#C/C=C\CCCCCCCCCCCCCCCC/C=C\CCCC/C=C\CCCCC#C[C@@H](O)C#CCCCCCC/C=C/[C@H](O)C#C | 5.2 (≈ 7.61 µM) | 1.6 (≈ 2.34 µM) | 5.8 (≈ 8.49 µM) | 5.1 (≈ 7.47 µM) | 3.9 (≈ 5.71 µM) | 38 | 21
C#C/C=C\CCCCCCCCCCCCC/C=C/C(O)CCCC/C=C\CCCCC#C[C@H](O)C#CCCCCCC/C=C/[C@H](O)C#C (stereo not given in full) | 4 (≈ 5.96 µM) | 0.5 (≈ 0.745 µM) | 3.5 (≈ 5.22 µM) | 1.2 (≈ 1.79 µM) | 1.4 (≈ 2.09 µM) | 55 | 8
C#CCCCCCCCCCCCCCCCCC/C=C\CCCC/C=C\CCCCC#C[C@@H](O)C#CCCCCCCCC[C@@H](O)C#C [PETROTETRAYNDIOL F] | 3.7 (≈ 5.5 µM) | 1.1 (≈ 1.63 µM) | 4.3 (≈ 6.39 µM) | 3.8 (≈ 5.65 µM) | 3.4 (≈ 5.05 µM) | 48 | 16
C#C/C=C\CCCCCCCCCCCCCC/C=C\CCCCC(O)/C=C/CCCC#C[C@H](O)C#CCCCCCC/C=C/[C@H](O)C#C (stereo not given in full) | 10 (≈ 14.9 µM) | 1.3 (≈ 1.94 µM) | 4.7 (≈ 7 µM) | 1.8 (≈ 2.68 µM) | 4 (≈ 5.96 µM) | 36 | 9
C#C/C=C\CCCCCCCCCCCCCCC(O)/C=C/CCC/C=C\CCCCC#C[C@H](O)C#CCCCCCC/C=C/[C@H](O)C#C (stereo not given in full) | 4 (≈ 5.96 µM) | 0.5 (≈ 0.745 µM) | 3.5 (≈ 5.22 µM) | 1.2 (≈ 1.79 µM) | 1.4 (≈ 2.09 µM) | 55 | 8
